Source: ChEMBL document CHEMBL3352730, “Synthesis and effects on cell viability of flavonols and 3-methyl ether derivatives on human leukemia cells” (Eur J Med Chem, 2014)
The source made the active and inactive calls. The rule behind the calls is not given here.

How the values were obtained:
[1] = tested on: MOLT-3; experiment: Induction of apoptosis in human MOLT3 cells assessed as increase in caspase 3/7 activity using DEVD-pNA substrate at 10 uM after 24 hrs; assay type: functional, cell-based
Method in brief: (§1)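 Cells were given 10 µM for 24 h. Lysates were assayed for cleavage of DEVD-pNA (caspase-3/7), IETD-pNA (caspase-8) and LEHD-pNA (caspase-9). Results are expressed as fold over control, from three independent experiments in triplicate.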

[2] = tested on: U-937; experiment: Induction of cell cycle arrest in human U937 cells assessed as accumulation at G1 phase at 3 uM after 12 hrs by propidium iodide staining based flow cytometry (reference value: 45.8 +/- 0.8%); assay type: functional
[3] = tested on: HL-60; experiment: Increase in DR4 expression in human HL60 cells at 10 30 uM after 24 hrs by immunoblotting method; assay type: functional, cell-based
Method in brief: (§2)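 HL-60 and U937 cells were treated with increasing concentrations for 24 h. Lysates were immunoblotted for TRAIL, DR4 and DR5.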

[4] = tested on: U-937; experiment: Induction of cell cycle arrest in human U937 cells assessed as accumulation at G1 phase at 1 uM after 48 hrs by propidium iodide staining based flow cytometry (reference value: 51.9 +/- 0.9%); assay type: functional
[5] = molecular target: Mitogen-activated protein kinase; ERK1/ERK2 (Homo sapiens) (UniProt P27361+P28482); experiment: Increase in ERK1/2 phosphorylation in human HL60 cells at 10 to 30 uM after 2 to 6 hrs by Western blotting method; assay type: cell-based; conditions: HL-60
Chain of Mitogen-activated protein kinase; ERK1/ERK2 (Homo sapiens) (P27361 whole entry, looked up): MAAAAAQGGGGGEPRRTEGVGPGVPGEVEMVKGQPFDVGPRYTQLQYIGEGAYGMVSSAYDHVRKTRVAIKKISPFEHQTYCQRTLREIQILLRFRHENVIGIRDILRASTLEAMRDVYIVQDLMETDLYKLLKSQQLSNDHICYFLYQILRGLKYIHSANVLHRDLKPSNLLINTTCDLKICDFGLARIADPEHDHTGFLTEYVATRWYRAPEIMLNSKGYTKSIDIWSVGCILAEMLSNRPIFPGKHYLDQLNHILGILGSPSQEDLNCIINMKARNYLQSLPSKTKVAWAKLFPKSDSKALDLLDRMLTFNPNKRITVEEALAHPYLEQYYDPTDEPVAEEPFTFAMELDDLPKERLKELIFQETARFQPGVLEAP
Chain of Mitogen-activated protein kinase; ERK1/ERK2 (Homo sapiens) (P28482 whole entry, looked up): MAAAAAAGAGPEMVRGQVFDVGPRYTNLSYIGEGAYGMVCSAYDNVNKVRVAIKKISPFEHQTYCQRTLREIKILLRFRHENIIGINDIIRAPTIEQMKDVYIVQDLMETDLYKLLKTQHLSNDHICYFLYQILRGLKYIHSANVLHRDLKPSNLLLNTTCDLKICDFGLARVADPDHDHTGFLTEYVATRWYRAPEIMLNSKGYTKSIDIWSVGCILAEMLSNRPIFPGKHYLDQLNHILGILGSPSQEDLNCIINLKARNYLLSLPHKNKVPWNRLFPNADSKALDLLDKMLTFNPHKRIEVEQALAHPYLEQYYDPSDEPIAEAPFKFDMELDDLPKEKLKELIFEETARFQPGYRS
Method in brief: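 HL-60 cells were incubated for a time course. Extracts were immunoblotted with phospho-specific antibodies for ERK 1/2, JNK/SAPK and p38MAPK. Membranes were then stripped and reprobed for the total kinases as loading controls.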

[6] = tested on: HL-60; experiment: Induction of cell cycle arrest in human HL60 cells assessed as accumulation at G1 phase at 10 uM after 12 hrs by propidium iodide staining based flow cytometry (reference value: 57.2 +/- 0.9%); assay type: functional
[7] = tested on: U-937; experiment: Induction of apoptosis in human U937 cells assessed as pro-caspase-3 cleavage by Western blotting method; assay type: functional, cell-based
Method in brief: (§3)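 Cells were exposed to a range of compound concentrations and harvested at 24 h. Lysates were immunoblotted for caspase proforms and cleaved forms, and for Bcl-2 family proteins.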

[8] = tested on: U-937; experiment: Induction of apoptosis in human U937 cells assessed as pro-caspase-6 cleavage by Western blotting method; assay type: functional, cell-based; method in brief: as §3
[9] = tested on: HL-60; experiment: Induction of cell cycle arrest in human HL60 cells assessed as accumulation at G2/M phase at 3 uM after 48 hrs by propidium iodide staining based flow cytometry (reference value: 17.9 +/- 0.7%); assay type: functional
[10] = tested on: MOLT-3; experiment: Induction of apoptosis in human MOLT3 cells assessed as pro-caspase-7 cleavage by Western blotting method; assay type: functional, cell-based; method in brief: as §3
[11] = tested on: MOLT-3; experiment: Induction Bax cleavage in human MOLT3 cells at 3 uM by Western blotting method; assay type: functional, cell-based; method in brief: as §3
[12] = tested on: U-937; experiment: Induction of cell cycle arrest in human U937 cells assessed as accumulation at G2/M phase at 10 uM after 12 hrs by propidium iodide staining based flow cytometry (reference value: 24.2 +/- 1.2%); assay type: functional
[13] = tested on: U-937; experiment: Induction of cell cycle arrest in human U937 cells assessed as accumulation at G2/M phase at 3 uM after 48 hrs by propidium iodide staining based flow cytometry (reference value: 19.1 +/- 1.1%); assay type: functional
[14] = tested on: HL-60; experiment: Induction of apoptosis in human HL60 cells assessed as pro-caspase-7 cleavage by Western blotting method; assay type: functional, cell-based; method in brief: as §3
[15] = tested on: HL-60; experiment: Induction of cell cycle arrest in human HL60 cells assessed as accumulation at G2/M phase at 1 uM after 48 hrs by propidium iodide staining based flow cytometry (reference value: 17.9 +/- 0.7%); assay type: functional
[16] = tested on: HL-60; experiment: Induction of cell cycle arrest in human HL60 cells assessed as accumulation at G2/M phase at 1 uM after 12 hrs by propidium iodide staining based flow cytometry (reference value: 18.5 +/- 0.5%); assay type: functional
[17] = tested on: U-937; experiment: Induction of cell cycle arrest in human U937 cells assessed as accumulation at subG1 phase at 10 uM after 48 hrs by propidium iodide staining based flow cytometry (reference value: 6.7 +/- 0.3%); assay type: functional
[18] = tested on: U-937; experiment: Induction of cell cycle arrest in human U937 cells assessed as accumulation at S phase at 1 uM after 24 hrs by propidium iodide staining based flow cytometry (reference value: 18.6 +/- 0.3%); assay type: functional
[19] = tested on: HL-60; experiment: Induction of cell cycle arrest in human HL60 cells assessed as accumulation at subG1 phase at 1 uM after 48 hrs by propidium iodide staining based flow cytometry (reference value: 3.7 +/- 0.1%); assay type: functional
[20] = tested on: HL-60; experiment: Induction of cell cycle arrest in human HL60 cells assessed as accumulation at S phase at 3 uM after 24 hrs by propidium iodide staining based flow cytometry (reference value: 17.9 +/- 0.6%); assay type: functional
[21] = tested on: MOLT-3; experiment: Effect on Bcl-2 expression in human MOLT3 cells by Western blotting method; assay type: functional, cell-based; method in brief: as §3
[22] = tested on: MOLT-3; experiment: Induction of apoptosis in human MOLT3 cells assessed as pro-caspase-3 cleavage by Western blotting method; assay type: functional, cell-based; method in brief: as §3
[23] = tested on: MOLT-3; experiment: Induction of apoptosis in human MOLT3 cells assessed as increase in caspase 8 activity using IETD-pNA substrate at 10 uM after 24 hrs; assay type: functional, cell-based; method in brief: as §1
[24] = tested on: HL-60; experiment: Induction of cell cycle arrest in human HL60 cells assessed as accumulation at G1 phase at 3 uM after 24 hrs by propidium iodide staining based flow cytometry (reference value: 53 +/- 1.1%); assay type: functional
[25] = tested on: U-937; experiment: Induction of cell cycle arrest in human U937 cells assessed as accumulation at S phase at 1 uM after 12 hrs by propidium iodide staining based flow cytometry (reference value: 20.5 +/- 0.8%); assay type: functional
[26] = tested on: MOLT-3; experiment: Induction of apoptosis in human MOLT3 cells assessed as pro-caspase-6 cleavage by Western blotting method; assay type: functional, cell-based; method in brief: as §3
[27] = tested on: U-937; experiment: Induction of cell cycle arrest in human U937 cells assessed as accumulation at G2/M phase at 10 uM after 24 hrs by propidium iodide staining based flow cytometry (reference value: 22.8 +/- 1.6%); assay type: functional
[28] = tested on: HL-60; experiment: Induction of cell cycle arrest in human HL60 cells assessed as accumulation at G1 phase at 10 uM after 24 hrs by propidium iodide staining based flow cytometry (reference value: 53 +/- 1.1%); assay type: functional
[29] = tested on: MOLT-3; experiment: Induction of apoptosis in human MOLT3 cells assessed as increase in caspase 9 activity using LEHD-pNA substrate at 10 uM after 24 hrs; assay type: functional, cell-based; method in brief: as §1
[30] = tested on: U-937; experiment: Induction of cell cycle arrest in human U937 cells assessed as accumulation at subG1 phase at 1 uM after 12 hrs by propidium iodide staining based flow cytometry (reference value: 4.6 +/- 0.9%); assay type: functional
[31] = tested on: U-937; experiment: Cytotoxicity against human U937 cells at 30 uM incubated for 24 hrs followed of 0.5 ug/mL TRAIL exposure for 24 hrs by MTT assay; assay type: functional, cell-based
Method in brief: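 U937 cells, MTT viability read-out. One arm received TRAIL at 0.5 µg/mL together with compound at 30 µM for 48 h. The other arm had compound for 24 h, then TRAIL for 24 h. Three independent experiments, each in triplicate.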

[32] = tested on: HL-60; experiment: Induction of apoptosis in human HL60 cells in presence of p38MAPK inhibitor SB203580 after 24 hrs by propidium iodide staining based flow cytometry; assay type: functional, cell-based
[33] = tested on: U-937; experiment: Increase in DR4 expression in human U937 cells at 10 30 uM after 24 hrs by immunoblotting method; assay type: functional, cell-based; method in brief: as §2

Question: Which Activity [1] does the source give for `O=c1c(O)c(-c2ccc(Br)cc2)oc2ccccc12` here?
Answer: Active

Question: And the Activity [2]?
Answer: 46.6%

Question: And the Activity [3]?
Answer: Active

Question: And the Activity [4]?
Answer: 49%

Question: And the Activity [5]?
Answer: Active

Question: What about the Activity [6] of the same compound?
Answer: 58.2%

Question: And the Activity [7]?
Answer: inactive

Question: And the Activity [8]?
Answer: Active

Question: And the Activity [9]?
Answer: 18%

Question: What about the Activity [10] of the same compound?
Answer: Active

Question: What about the Activity [11] of the same compound?
Answer: Active

Question: What about the Activity [12] of the same compound?
Answer: 19.6%

Question: What about the Activity [13] of the same compound?
Answer: 19%

Question: What about the Activity [14] of the same compound?
Answer: Active

Question: What about the Activity [15] of the same compound?
Answer: 20.8%

Question: And the Activity [16]?
Answer: 19.4%

Question: And the Activity [17]?
Answer: 45.7%

Question: And the Activity [18]?
Answer: 18.9%

Question: And the Activity [19]?
Answer: 3.4%

Question: And the Activity [20]?
Answer: 17.6%

Question: What about the Activity [21] of the same compound?
Answer: inactive

Question: What about the Activity [22] of the same compound?
Answer: Active

Question: What about the Activity [23] of the same compound?
Answer: Active

Question: What about the Activity [24] of the same compound?
Answer: 50.1%

Question: And the Activity [25]?
Answer: 21.5%

Question: And the Activity [26]?
Answer: Active

Question: What about the Activity [27] of the same compound?
Answer: 18.7%

Question: And the Activity [28]?
Answer: 37.3%

Question: And the Activity [29]?
Answer: Active

Question: And the Activity [30]?
Answer: 3.3%

Question: What about the Activity [31] of the same compound?
Answer: Active

Question: And the Activity [32]?
Answer: Active

Question: And the Activity [33]?
Answer: Active
